Molecules are shown by their SMILES.

For orientation: GI50 means the concentration at which growth is held to half of that of the control.

Experiment [1] has as its system K562. In words: Growth inhibition of human K562 cells expressing p210Bcr/Abl after 96 hrs by trypan blue exclusion assay. Format: functional, cell-based. The conditions noted are these: K562, 96 h. In a few lines: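 K562 cells were kept in RPMI with 10% FBS and penicillin–streptomycin at 37 °C under 5% CO2. Cells were seeded at 1 × 10^5 cells/mL with a range of compound concentrations, using DMSO as the negative control. After 96 h, viability was counted by Trypan blue exclusion and expressed as percent of DMSO control to derive GI50.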

The test system of experiment [2] is DU-145. The experiment is described as follows: Growth inhibition of human DU145 cells after 96 hrs by trypan blue exclusion assay. In kind it is functional. As to conditions: DU-145, 96 h.

Turning to `Cc1ccc(CS(=O)(=O)/C(=C/c2ccc(S(C)(=O)=O)cc2)C(=O)c2ccc(Br)cc2)cc1`, the figures for the GI50 in experiment [1] and in experiment [2] were 1 µM and 10 µM, respectively.
Taken in the same sequence, the figures for `COc1ccc(/C=C(/Sc2ccc(C)cc2)C(=O)c2ccc(Cl)cc2)cc1` were 1 µM and 1 µM.
Taken in the same sequence, the figures for `COc1ccccc1/C=C(/SCc1ccc(Cl)cc1)C(=O)c1ccc(Cl)cc1` were 1 µM and 1 µM.
Taken in the same sequence, the figures for `CSc1ccc(/C=C(/SCc2ccc(Br)cc2)C(=O)c2ccc(C(=O)O)cc2)cc1` were 10 µM and 10 µM.
For `Cc1ccc(C)c(/C=C(\C(=O)c2ccc(Cl)cc2)S(=O)(=O)c2ccc(Br)cc2)c1`, the GI50 in experiment [1] and in experiment [2] was 1 µM throughout.
Consider `O=C(/C(=C\c1c(O)cc(O)cc1O)Sc1ccccc1Br)c1ccc(Br)cc1`, for which the GI50 in experiment [1] and in experiment [2] was over 100 µM throughout.
For `O=C(/C(=C\c1ccccc1OCc1ccccc1)SCc1ccc(F)cc1)c1ccc(Cl)cc1`, the GI50 in experiment [1] and in experiment [2] was 1 µM throughout.
For the compound `O=C(/C(=C\c1ccc(O)c([N+](=O)[O-])c1)SCc1ccc(Cl)cc1)c1ccc(Cl)cc1`, the 50% growth inhibitory concentration (GI50) in experiment [1] and in experiment [2] was 10 µM throughout.
Take `Cc1ccc(S/C(=C/c2c[nH]c3ccc(Br)cc23)C(=O)c2ccc(Br)cc2)cc1`: the figures for the GI50 in experiment [1] and in experiment [2] were 10 µM and 1 µM, respectively.
For `O=C(/C(=C\c1ccc(F)c([N+](=O)[O-])c1)S(=O)(=O)c1ccc(Br)cc1)c1ccc(Br)cc1`, in that order: 10 µM and 25 µM.
For `O=C(/C(=C\c1c(O)cc(O)cc1O)SCc1ccc(Cl)c(Cl)c1)c1ccc(Cl)cc1`, in that order: 25 µM and 25 µM.
For `O=C(/C(=C\c1ccc([N+](=O)[O-])c(O)c1)SCc1ccc(Br)cc1)c1ccc([N+](=O)[O-])cc1`, in that order: 1 µM and 1 µM.
On to `O=C(/C(=C\c1ccc(F)cc1F)Sc1ccc(Br)cc1)c1ccc(Cl)cc1`, for which the GI50 in experiment [1] and in experiment [2] was 1 µM throughout.
`COc1ccc(S/C(=C/c2ccccc2OCc2ccccc2)C(=O)c2ccc(Cl)cc2)cc1`: the GI50 in experiment [1] and in experiment [2] was 1 µM in each case.
Consider `COc1cc(OC)c(/C=C(\C(=O)c2ccc(Cl)cc2)S(=O)(=O)Cc2ccc(F)cc2)c(OC)c1`, for which the concentration for 50% growth inhibition (GI50) in experiment [1] came to 1 µM; in experiment [2], 25 µM.
As for `O=C(C(=Cc1ccc(Br)cc1)SCc1ccccc1Cl)c1ccc(Cl)cc1`, the results for the GI50 in experiment [1] and in experiment [2] were 1 µM and 10 µM, respectively.
`CN(C)c1ccc(/C=C(/SCc2ccc(Cl)c(Cl)c2)C(=O)c2ccc(Cl)cc2)cc1`: the 50% growth inhibitory concentration (GI50) in experiment [1] and in experiment [2] was 50 µM each time.
As for `O=C(/C(=C\c1ccc([N+](=O)[O-])c(O)c1)S(=O)(=O)c1ccc(Br)cc1)c1c(F)c(F)c(F)c(F)c1F`, the GI50 in experiment [1] and in experiment [2] was 1 µM in each case.
Regarding `Cc1ccc(S/C(=C/c2ccc(Cl)c(Cl)c2)C(=O)c2ccc(Br)cc2)cc1`, the GI50 in experiment [1] and in experiment [2] was 50 µM each time.
For `O=C(/C(=C\c1cc([N+](=O)[O-])ccc1F)S(=O)(=O)Cc1ccc(F)cc1)c1ccc(Br)cc1`, the GI50 was 50 µM in experiment [1] and over 100 µM in experiment [2].
`Cc1ccc(S/C(=C/c2c[nH]c3ccc(Br)cc23)C(=O)c2ccc(Cl)cc2)cc1`: the GI50 in experiment [1] and in experiment [2] was 1 µM throughout.
Consider `O=C(/C(=C\c1ccc(O)c([N+](=O)[O-])c1)Sc1ccccc1Br)c1ccc(Br)cc1`, for which the concentration for 50% growth inhibition (GI50) in experiment [1] and in experiment [2] was 10 µM in each case.
As to `Cc1ccc(S/C(=C/c2ccc(F)cc2C(F)(F)F)C(=O)c2ccc(Br)cc2)cc1`, the GI50 in experiment [1] and in experiment [2] was 25 µM throughout.
`Cc1ccc(/C=C(\C(=O)c2ccc(Cl)cc2)S(=O)(=O)Cc2ccc(Cl)cc2Cl)s1`: the GI50 was determined as 25 µM in experiment [1] and 10 µM in experiment [2].
Taken in the same sequence, the figures for `O=C(/C(=C\c1ccc(O)c([N+](=O)[O-])c1)Sc1ccc(Br)cc1)c1c(F)c(F)c(F)c(F)c1F` were 1 µM and 1 µM.
For `Cc1ccc(S(=O)(=O)/C(=C/c2ccc(Cl)cc2)C(=O)c2ccc(Cl)cc2)cc1`, in that order: 1 µM and 1 µM.
For `COc1cc(C(=O)/C(=C\c2ccc([N+](=O)[O-])c(O)c2)SCc2ccc(Br)cc2)cc(OC)c1OC`, in that order: 1 µM and 1 µM.
Take `Cc1ccc(S/C(=C/c2ccc(Cl)cc2)C(=O)c2ccc(Br)cc2)cc1`: the concentration for 50% growth inhibition (GI50) in experiment [1] was 1 µM; in experiment [2], 10 µM.
For `O=C(C(=Cc1ccc(Br)cc1)S(=O)(=O)Cc1ccc(I)cc1)c1ccc(I)cc1`, in that order: 20 µM and 20 µM.
Taken in the same sequence, the figures for `O=C(/C(=C\c1ccc(F)cc1Cl)Sc1ccc(Br)cc1)c1ccc(Br)cc1` were 1 µM and 1 µM.
For `Cc1ccc(S/C(=C/c2sccc2C)C(=O)c2ccc(Cl)cc2)cc1`, in that order: 50 µM and 50 µM.
`Cc1ccc(CS/C(=C/c2ccccc2F)C(=O)c2ccc(Cl)cc2)cc1`: the values for the GI50 in experiment [1] and in experiment [2] were 1 µM and 10 µM, respectively.
For `COc1ccc(/C=C(/SCc2ccc(Cl)cc2)C(=O)c2ccc(Br)cc2)cc1O`, in that order: 1 µM and 1 µM.
For `O=C(/C(=C\c1cc(Br)c(O)c(Br)c1)S(=O)(=O)Cc1ccc(Br)cc1)c1ccc(Br)cc1`, in that order: 25 µM and 25 µM.
Taken in the same sequence, the figures for `COc1ccc(/C=C(/SCc2ccc(F)cc2)C(=O)c2ccc(Br)cc2)cc1O` were 1 µM and 1 µM.
Regarding `O=C(/C(=C\c1ccc(OCc2ccccc2)cc1)SCc1cccc(Cl)c1)c1ccc(Br)cc1`, the 50% growth inhibitory concentration (GI50) in experiment [1] and in experiment [2] was 1 µM in each case.
For the compound `Cc1ccsc1/C=C(/SCc1ccc(Cl)cc1Cl)C(=O)c1ccc(Cl)cc1`, the concentration for 50% growth inhibition (GI50) in experiment [1] was found to be 50 µM; in experiment [2] it was 10 µM.
Taken in the same sequence, the figures for `O=C(O)c1ccc(C(=O)/C(=C\c2ccc(O)c([N+](=O)[O-])c2)SCc2ccc(F)cc2)cc1` were 50 µM and over 100 µM.
Taken in the same sequence, the figures for `O=C(/C(=C\c1ccc(Cl)cc1)SCc1ccc(Cl)cc1)c1ccccc1Cl` were 1 µM and 30 µM.
Taken in the same sequence, the figures for `COc1ccc(C(=O)/C(=C\c2ccc(Br)cc2)S(=O)(=O)c2ccc(F)cc2)cc1` were 1 µM and 1 µM.
Consider `COc1ccc(S(=O)(=O)/C(=C/c2ccc(C)s2)C(=O)c2ccc(Cl)cc2)cc1`, for which the 50% growth inhibitory concentration (GI50) in experiment [1] turned out to be 10 µM; in experiment [2], 25 µM.
For `O=C(/C(=C\c1ccc(O)cc1)SCc1ccc(F)cc1)c1ccc(Br)cc1`, the 50% growth inhibitory concentration (GI50) in experiment [1] is 1 µM; in experiment [2] it was 10 µM.
For `O=C(/C(=C\c1ccc(Cl)c([N+](=O)[O-])c1)Sc1ccc(Br)cc1)c1ccc(Br)cc1`, in that order: 1 µM and 10 µM.
For `O=C(/C(=C\c1cc(I)c(O)c(I)c1)SCc1ccc(Br)cc1)c1ccc(Br)cc1`, in that order: 1 µM and 1 µM.
For `CSc1ccc(/C=C(\C(=O)c2ccc(Cl)cc2)S(=O)(=O)Cc2ccc(Cl)cc2)cc1`, in that order: 1 µM and 10 µM.
As to `COc1ccc(C=C(C(=O)c2ccc(OC)cc2)S(=O)(=O)Cc2ccc([N+](=O)[O-])cc2)cc1`, the results for the GI50 in experiment [1] and in experiment [2] were 10 µM and 25 µM, respectively.
Taken in the same sequence, the figures for `Cc1ccc(S(=O)(=O)/C(=C/c2ccccc2OCc2ccccc2)C(=O)c2ccc(Br)cc2)cc1` were 1 µM and 1 µM.
Taken in the same sequence, the figures for `Cc1ccc(CS(=O)(=O)/C(=C/c2ccccc2Br)C(=O)c2ccc(Cl)cc2)cc1` were 25 µM and 25 µM.
For `COc1ccccc1/C=C(\C(=O)c1ccc(Br)cc1)S(=O)(=O)Cc1ccc(F)cc1`, in that order: 25 µM and 25 µM.
With `COc1ccccc1/C=C(/SCc1ccc(F)cc1)C(=O)c1ccc(Cl)cc1`, the GI50 in experiment [1] was found to be 1 µM; in experiment [2] it was 10 µM.
For `Cc1cc(C)cc(/C=C(\C(=O)c2ccc(Cl)cc2)S(=O)(=O)c2ccc(Br)cc2)c1`, in that order: 10 µM and 10 µM.
Taken in the same sequence, the figures for `O=C(/C(=C\c1ccc(F)cc1C(F)(F)F)S(=O)(=O)Cc1ccc(Cl)c(Cl)c1)c1ccc(Cl)cc1` were 1 µM and 1 µM.
For `COc1ccc(S(=O)(=O)/C(=C/c2ccc(Br)cc2)C(=O)c2ccc(Br)cc2)cc1`, in that order: 6 µM and 6 µM.
Turning to `CN(C)c1ccc(/C=C(/Sc2ccccc2Br)C(=O)c2ccc(Br)cc2)cc1`, the GI50 in experiment [1] and in experiment [2] was over 100 µM in each case.
Consider `CCOc1ccc(/C=C(\C(=O)c2ccc(Cl)cc2)S(=O)(=O)c2ccc(C)cc2)cc1OC`, for which the GI50 in experiment [1] and in experiment [2] was 1 µM throughout.
Take `COc1ccccc1/C=C(/Sc1ccc(Br)cc1)C(=O)c1ccc(Cl)cc1`: the GI50 in experiment [1] and in experiment [2] was 10 µM in each case.
`O=C(/C(=C\c1ccc(F)cc1)S(=O)(=O)c1ccc(Br)cc1)c1ccc(Br)cc1`: the values for the GI50 in experiment [1] and in experiment [2] were 10 µM and 4 µM, respectively.
For `COc1cc(OC)c(/C=C(/SCc2ccc(F)cc2)C(=O)c2ccc(Cl)cc2)c(OC)c1`, in that order: 10 µM and 10 µM.
Taken in the same sequence, the figures for `Cc1ccc(S/C(=C/c2ccc(Oc3ccccc3)cc2)C(=O)c2ccc(Cl)cc2)cc1` were 10 µM and 10 µM.
For `O=C(/C(=C\c1cc(Cl)c(O)c(Cl)c1)SCc1ccc(Br)cc1)c1ccc(Br)cc1`, in that order: 10 µM and 10 µM.
Take `Cc1ccc(CS/C(=C/c2ccc(C(=O)O)cc2)C(=O)c2ccc(Cl)c([N+](=O)[O-])c2)cc1`: the GI50 in experiment [1] is 1 µM; in experiment [2], 10 µM.

Source of the values: ChEMBL document CHEMBL1240409, “Design, synthesis and evaluation of (E)-alpha-benzylthio chalcones as novel inhibitors of BCR-ABL kinase” (Bioorg Med Chem, 2010).
